In ChEMBL document CHEMBL1151420 (Antimicrob Agents Chemother, 2007):
Values after ≈ are worked out from the molar mass of the structure shown.

Assays:
[1] = test system: Equid alphaherpesvirus 1; test: Antiviral activity against EHV1 assessed as inhibition of plaque formation; assay type: functional, organism-based
[2] = species on record: Equus caballus; test: Renal toxicity in horse assessed as changes in urea level; assay type: organism-based; conditions: in vivo
Summary of the method: (§1)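 Blood was drawn once daily on the day before, the day of, and the day after drug administration. Plasma urea and creatinine were measured to assess kidney function.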

[3] = species on record: Equus caballus; test: Renal toxicity in horse assessed as changes in creatinine level; assay type: organism-based; conditions: in vivo; summary of the method: as §1
[4] = Plasma concentration in horse at 20 mg/kg, po administered as single dose after 5 hrs; assay type: ADME, organism-based, Equus caballus; design: dose 20 mg/kg, route oral
Summary of the method: (§2)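 Single 20 mg/kg dose of crushed tablets suspended in 100 ml tap water, given by nasogastric tube and flushed with at least 200 ml water. Plasma sampled from 20 min to 30 h. Total concentration measured by HPLC-fluorescence (LOQ 50 ng/ml). Noncompartmental analysis; absolute F was calculated against the i.v. data.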

[5] = Cmax in horse at 10 mg/kg, iv after 15 mins; assay type: ADME, organism-based, Equus caballus; design: dose 10 mg/kg, route intravenous; conditions: in vivo
[6] = Oral bioavailability in horse at 20 mg/kg administered as single dose; assay type: ADME, organism-based, Equus caballus; conditions: in vivo; summary of the method: as §2
[7] = Solubility at pH 2.3 to 9.2; assay type: physicochemical; conditions: buffer
[8] = Distribution coefficient, log P of the compound; assay type: physicochemical; conditions: octanol/water
[9] = Cmax in iv dosed adult horse; assay type: ADME, organism-based, Equus caballus; design: route intravenous; conditions: in vivo
[10] = Mean residence time in iv dosed adult horse; assay type: ADME, organism-based, Equus caballus; conditions: in vivo
[11] = Total Cmax in horse at 10 mg/kg, iv after 1 hr by two-compartmental study; assay type: ADME, organism-based, Equus caballus; design: dose 10 mg/kg, route intravenous; conditions: in vivo
[12] = test system: Equus caballus; test: fCmax in horse at 10 mg/kg, iv after 1 hr by three-compartmental study; assay type: ADME, organism-based; design: dose 10 mg/kg, route intravenous; conditions: in vivo
[13] = test system: Equus caballus; test: fAUC in horse at 10 mg/kg, iv after 1 hr by three-compartmental study; assay type: ADME, organism-based; design: dose 10 mg/kg, route intravenous; conditions: in vivo
[14] = Total mean residence time in horse at 10 mg/kg, iv after 1 hr by two-compartmental study; assay type: ADME, organism-based, Equus caballus; design: dose 10 mg/kg, route intravenous; conditions: in vivo
[15] = Free mean residence time in horse at 10 mg/kg, iv after 1 hr by three-compartmental study; assay type: ADME, organism-based, Equus caballus; design: dose 10 mg/kg, route intravenous; conditions: in vivo
[16] = test system: Equus caballus; test: fCmax in horse at 20 mg/kg, po administered as single dose; assay type: ADME, organism-based; design: dose 20 mg/kg, route oral; conditions: in vivo
Summary of the method: (§3)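 Horses (six, A–F) were dosed once intragastrically by nasogastric tube with 20 mg/kg of crushed tablets suspended in 100 ml tap water, followed by a ≥200 ml water flush. Heparinized plasma was sampled at 0 and from 20 min to 30 h and stored at –70°C. Unbound drug was isolated by 30 kDa ultrafiltration with ganciclovir internal standard and measured by LC-MS/MS (LOQ 5 ng/ml). Parameters were derived noncompartmentally.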

[17] = test system: Equus caballus; test: fAUC in horse at 20 mg/kg, po administered as single dose; assay type: ADME, organism-based; design: dose 20 mg/kg, route oral; conditions: in vivo; summary of the method: as §3

Compound	EC50 [1] [µg/mL]	Activity [2]	Activity [3]	concentration at 5 h [4] [ng/mL]	Cmax [5] [ng/mL]	bioavailability [6] [%]	solubility [7] [µg/mL]	logP [8]	Cmax [9] [ng/mL]	MRT [10] [h]	Cmax [11] [ng/mL]	fCmax [12] [µg/mL]	fAUC [13] [ng·h/mL]	MRT [14] [h]	MRT [15] [h]	fCmax [16] [µg/mL]	fAUC [17] [ng·h/mL]
Nc1nc2c(ncn2COCCO)c(=O)[nH]1 [ACYCLOVIR]	1.7 (≈ 7.55 µM)	Non-toxic	Non-toxic	50	46200	2.8	1000 (≈ 4440 µM)	-1.59	10400	7.09	10700	10.5	24600	5.38	23.1	0.4	3530
CC(C)[C@H](N)C(=O)OCCOCn1cnc2c(=O)[nH]c(N)nc21 [VALACYCLOVIR]																4.76	14900
